Cneo AK release = Cryptococcus neoformans lysis via adenylate kinase release | C. neoformans lysis, adenylate kinase release luminescence, 4 h; normalised: neutral wells 0, clomiphene wells 100 | lysis activity, % at 15 µM | hit rate 0.2% among 360,000 | AID 651654;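 active = mean lysis activity across replicates of at least 80%, whatever share of replicates individually reach that level; inactive = mean lysis activity below 80%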
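Material: C. neoformans cells | Amount: Yeast cell density of 5 × 10^6 cells/mL | Medium: Fresh YPD growth medium | Dosing: Single dose | Times: Static 4 h at 37 °C with compound, 1 h detection | Detection: AK luminescence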
DENV2 CPE = inhibitors of DENV2 cytopathic effect; CPE inhibition, % at 9.99 µM; hit rate 1.7% among 350,000; DENV2-infected cells, cytopathic effect rescue, plate reader; in the data active = CPE inhibition above about 20%, passing the limit was not always enough; inconclusive = no clear call, values can overlap the other calls; tested in BHK-21 cells;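 also: 0% = median of neutral control wells and 100% = median of positive control wells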
PGC1a acetyl inh = modulators of PGC1a acetylation | hit rate 0.17% among 350,000 | U2OS PGC1a acetylation, AlphaScreen anti-acetyl-lysine; with virally co-expressed GCN5 acetyltransferase | AID 651687 | inhibition, % at 15.6 µM;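 active = every replicate shows inhibition of at least 40%; inconclusive = mean inhibition at least 40% but some replicate below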;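 also: 0% = neutral control wells and 100% = positive control wells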
FN deposit inh = fibronectin deposition inhibition. AH1F fibroblasts, Alexa488-fibronectin deposition fluorescence, overnight. inhibition, % at 12.6 µM. hit rate 0.086% among 350,000. AID 743247;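 active = mean inhibition across replicates of 30% or more, regardless of how many single replicates reach that level; inconclusive = mean under 30% yet at least half of replicates reach 30%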;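 also: positive control wells lacked labelled fibronectin entirely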
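Test system: AH1F fibroblast monolayer depositing Alexa488-labelled fibronectin into matrix. Input: 10000 cells per well. Technique: fluorescence, ex 485 nm, em 525 nm. Buffer or medium: DMEM plus 2% serum, read in PBS. Timing: 1 h cell adhesion before compound, then overnight fibronectin incubation. Compound: single dose, pinned. Read-out basis: inhibition from reduced deposited-fibronectin fluorescence.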
CFTR F508del cor = CFTR F508del correction in bronchial cells. activity (quench increase), % at 7.58 µM. CFBE cells, YFP halide quenching; stimulated with forskolin plus potentiator P3; % fluorescence drop versus neutral controls. hit rate 0.36% among 350,000;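 active = mean added fluorescence quench of at least 8% versus neutral control, with both replicates also reaching 8%; inconclusive = only one of the mean or replicate conditions met; inactive = mean below 8% and not both replicates reaching 8%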;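 also: cells transiently co-express mutant CFTR-F508del with the halide-sensitive YFP; corrector assay measuring rescue of mutant channel to the surface after 24 h compound exposure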
XiGFP reactiv = activators of X-chromosome reactivation in mouse fibroblasts | XiGFP mouse fibroblasts, % GFP-positive cells imaging, 3 d; cells co-treated with 5-aza-dC sensitizer; scaled so ellipticine positive control = 100% | activation, % at 7.58 µM | hit rate 0.055% among 360,000 | AID 743238;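 active = mean normalized replicate activation at least 10% and every replicate at or above 10%; inconclusive = only one of the two criteria met; inactive = mean below 10% and not all replicates reach 10%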;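 also: 0% = median of on-plate neutral control wells and 100% = ellipticine 6 µM median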
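Schedule: 3 d treatment, 15 min room-temperature fixation; system: 68-5-11 XiGFP fibroblast line; buffer or medium: DMEM plus 5-aza-dC sensitizer; control set: ellipticine 6 µM positive control; compound: one concentration, pinned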
An asterisk follows results filed as active; ? = inconclusive; nt = no result given. Compounds with a hit are over-represented: about 1.9% of the library has one in this group of screens.

SMILES	Cneo AK release	DENV2 CPE	PGC1a acetyl inh	FN deposit inh	CFTR F508del cor	XiGFP reactiv
C[C@@H]1CN([C@@H](C)CO)C(=O)CCCn2cc(nn2)CO[C@@H]1CN(C)Cc1ccc2c(c1)OCO2	114.0*	-2.8	-2.4	-9.9	-0.4	0.1
CN(C)CC(=O)N[C@H]1CC[C@@H](CCNC(=O)C2CCC2)O[C@H]1CO	0.5	-8.3	-6.0	nt	-0.8	0.0
COc1ccc(S(=O)(=O)Nc2ccc3c(c2)C(=O)N([C@H](C)CO)C[C@@H](C)[C@@H](CN(C)S(=O)(=O)c2cn(C)cn2)OCCCC[C@H](C)O3)cc1	0.8	53.2*	16.5	nt	2.1	-0.3
CC(C)C[C@H]1CN([C@@H](CC(C)C)CN2CCC[C@@H]2CN2C(=S)NC[C@@H]2Cc2ccc(O)cc2)C(=S)N1CCc1ccccc1	0.0	3.4	-1.1	4.4	8.8*	0.0
COc1ccc2c3c([nH]c2c1)[C@@H](CO)N(C(=O)Nc1ccc(F)cc1)CC31CCN(S(=O)(=O)c2ccccc2)CC1	nt	70.5*	-14.1	nt	5.1	0.4
CC(C)(C)NCC(O)COc1ccccc1C1CCCC1 (configuration not stated)	-1.3	-3.5	-11.9	-1.6	nt	-0.1
Cc1ccccc1-c1ccc([C@@H]2[C@H]3CN(C(=O)c4ccncc4)CC(=O)N3[C@H]2CO)cc1	nt	-2.8	-8.9	-11.8	-0.2	0.0
O=C(C1CCCCC1)N1CC2(C1)[C@H](c1ccccc1)[C@@H](CO)N2Cc1nccs1	nt	10.2	4.2	7.1	0.6	0.0
CC(=O)NC[C@H]1[C@@H](c2ccc(C3=CCCC3)cc2)[C@@H](CO)N1C(=O)NC(C)C	119.7*	?	0.8	-3.4	-1.7	0.0
CCN1[C@@H]2c3ccc(-c4cccc(F)c4)c(=O)n3C[C@H]1[C@H](CO)[C@H]2C(=O)N(C)C	-6.6	-7.2	nt	nt	-0.2	0.7
CO[C@@H]1CN(C)C(=O)c2cc(NS(C)(=O)=O)ccc2OC[C@@H](C)N(CC2CCOCC2)C[C@H]1C	4.5	14.2	9.0	-10.7	-0.2	-0.1
Cc1noc(C)c1NC(=O)Nc1ccc2c(c1)C(=O)N([C@@H](C)CO)C[C@@H](C)[C@@H](CN(C)C)OCCCC[C@@H](C)O2	1.6	84.2*	-4.1	nt	-2.5	-0.8
C[C@@H]1CN([C@@H](C)CO)C(=O)c2cccc(NS(=O)(=O)c3ccccc3)c2O[C@@H]1CN(C)C	-0.8	2.6	0.5	1.7	3.0	0.2
CCCCC(=NCCc1c(C)[nH]c2ccccc12)C1=C(O)CC(c2ccccc2)CC1=O (configuration not stated)	0.4	17.9	0.4	nt	8.6*	0.3
C[C@@H]1CN([C@@H](C)CO)C(=O)Cc2cc(NS(=O)(=O)c3cn(C)cn3)ccc2O[C@@H]1CN(C)S(C)(=O)=O	-0.1	-8.8	-3.4	nt	-1.6	0.5
FC(F)(F)c1cc(CCN2CCNC[C@H]2Cc2cccc3ccccc23)cc(C(F)(F)F)c1	6.5	83.9*	nt	-0.1	3.1	0.1
N#C[C@H]1[C@H](c2ccc(C#Cc3ccc(F)cc3)cc2)[C@H](CO)N1C(=O)C1CC1	32.5	-5.2	-12.7	-2.3	-0.6	0.0
CCC(=O)N1CC[C@@H]2[C@H](CO)Nc3ccc(-c4cccc(C#N)c4)cc3[C@@H]21	-1.1	137.0*	0.4	9.1	-0.6	0.0
C[C@@H]1CN([C@H](C)CO)S(=O)(=O)c2ccc(C#Cc3cccc(F)c3)cc2O[C@@H]1CN(C)C(=O)NC1CCCCC1	2.7	-0.8	12.3	-7.3	10.4*	-0.9
NC(=O)C1=C[C@H](c2coc3ccccc3c2=O)C[C@H](OCCCCO)O1	-1.7	-1.8	nt	33.2*	2.3	0.5
COc1ccc(C#Cc2ccc([C@@H]3[C@H](CO)N4CCCCN(C(=O)Nc5ccccc5)C[C@@H]34)cc2)cc1	0.0	34.2*	-78.0	nt	-4.9	0.1
O=C(Nc1ccc2c(c1)OCO2)N1[C@@H]2CNC[C@H]1C2c1ccc(/C=C/c2ccccc2)cc1 (some centres not stated)	nt	79.2*	nt	-0.2	-1.3	0.0
CO[C@@H]1CN(C)C(=O)c2cc(NC(=O)Nc3ccc(Cl)cc3)ccc2OC[C@H](C)N(C(=O)Nc2c(C)noc2C)C[C@@H]1C	2.4	nt	-5.7	0.7	3.3	0.0
CCN1CCN(C(=O)C2CCN(Cc3nc(-c4cccc(Cl)c4)oc3C)CC2)CC1	5.1	9.1	-2.5	13.6	1.0	0.2
C[C@@H]1CCCCO[C@@H](CN(C)S(=O)(=O)c2ccccc2)[C@H](C)CN([C@@H](C)CO)C(=O)c2cc(NC(=O)Nc3ccc(F)cc3)ccc2O1	104.7*	-10.9	5.8	nt	-5.0	0.1
SMILES	Cneo AK release	DENV2 CPE	PGC1a acetyl inh	FN deposit inh	CFTR F508del cor	XiGFP reactiv
CCCN1C[C@H](C)[C@H](OC)CN(C)C(=O)c2ccc(NC(=O)Nc3c(C)noc3C)cc2OC[C@@H]1C	-0.7	11.1	-3.8	-13.4	2.2	0.0
CCC1=C(OC(=O)N(CC)CC)N2C(=O)OC(=NCC3CC3)[C@]2(C)[C@H]2C1=CC[C@H]1C(=O)NC(=O)[C@H]12	33.4	46.4*	nt	3.3	4.0	-0.3
CC(C)CC(COCc1ccc(Cl)cc1)N1CCN(C(=O)c2ccc(Cl)cc2Cl)CCC1=O (configuration not stated)	-1.8	100.2*	3.1	-3.3	1.7	2.8
Cc1ccc(-c2ccc3c(c2)O[C@@H](CN(C)C(=O)Nc2ccc(F)cc2)[C@@H](C)CN([C@@H](C)CO)S3(=O)=O)cc1	0.0	30.4*	4.3	6.7	8.5*	0.1
COc1ccc2c(c1)C(=O)CC(c1ccc3c(c1)OCCO3)O2 (configuration not stated)	1.1	-0.3	-9.5	-1.5	11.7*	0.2
CN(C)CC#Cc1ccc([C@@H]2[C@H](CO)N3CCCCN(S(=O)(=O)c4ccccc4F)C[C@@H]23)cc1	-1.6	8.9	-5.4	nt	-1.8	0.0
COc1ccc(Cc2noc(CN(C)CCc3ccccc3)n2)cc1OC	0.2	-3.2	-2.4	-0.3	0.4	-0.1
C[C@H]1CCCCO[C@H](CN(C)CC2CCCCC2)[C@@H](C)CN([C@@H](C)CO)C(=O)c2cc(NC(=O)CCC(F)(F)F)ccc2O1	-9.7	0.4	5.1	nt	0.0	-0.7
Cc1ccc(S(=O)(=O)N[C@H]2CC[C@@H](CCNC(=O)C3CCOCC3)O[C@H]2CO)cc1	-3.8	22.1*	-3.6	5.9	-0.9	0.1
O=c1c2ccccc2sn1-c1ccccc1	-0.9	nt	17.8	nt	nt	nt
O=c1oc(CCCO)cc2ccc(C#Cc3ccsc3)cc12	5.9	nt	-11.2	0.1	0.8	0.1
CCC(=O)Nc1ccc2c(c1)C(=O)N(C)[C@@H]1CC[C@H](CC(=O)N[C@@H](C)c3ccccc3)O[C@@H]1CO2	-5.5	139.3*	-12.3	-15.9	-0.3	0.3
CC(=Nc1ccccc1O)c1sc2ccccc2c1O	-5.4	-4.5	2.4	-3.9	10.1*	0.0
COc1ccc(S(=O)(=O)N(C)C[C@@H]2Oc3ccc(NC(=O)CCCCCC(=O)Nc4ccccc4N)cc3C(=O)N([C@@H](C)CO)C[C@@H]2C)cc1	nt	35.6*	1.9	-2.6	2.1	0.3
